According to article PMC12123421 (Journal of medicinal chemistry, 2022):
“Also recorded” adds a separate entry of the source.

How the values were obtained:
BEAS-2B = assay: Mammalian cytotoxicity assay; type: cell-based, human; conditions: for concentration up to which no toxicity was observed (BEAS-2B): range 0–62.6 μg/mL, 24 h; for non-toxic concentration as fold of bactericidal concentration (BEAS-2B): vs bactericidal concentration against P. gingivalis
In short: (§1)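 Cells counted at about 80% confluence and seeded in 96-well plates: 10,000 cells/well for HEK-293, 3,000 cells/well for BEAS-2B and HepG2. Adhered 16 h at 37 °C, 5% CO2. Fresh medium with test compound at 0–62.6 μg/mL (from 1000× stocks) or 0.1% DMSO added, 24 h. Resazurin added 6 h; fluorescence read at 560/590 nm. Survival expressed relative to DMSO wells after medium-only blank subtraction.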

HEK-293 = assay: Mammalian cytotoxicity assay; type: cell-based, human; conditions: for concentration up to which no toxicity was exhibited (HEK-293): range 0–62.6 μg/mL, 24 h; for non-toxic concentration as fold of bactericidal concentration (HEK-293): vs bactericidal concentration against P. gingivalis
In short: as §1

HepG2 = assay: Mammalian cytotoxicity assay; type: cell-based; conditions: for concentration up to which no toxicity was exhibited (HepG2): range 0–62.6 μg/mL, 24 h; for non-toxic concentration as fold of bactericidal concentration (HepG2): vs bactericidal concentration against P. gingivalis
In short: as §1

P. gingivalis ATCC 33277 [1] = assay: Colony forming unit; type: cell-based, Porphyromonas gingivalis; conditions: 24 h exposure, CFUs counted after 5 days
In short: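 P. gingivalis ATCC 33277 at 1 × 10^8 cells/well, grown exponentially in supplemented BHI under anaerobic conditions in 96-well plates. Exposed 24 h to test compound in DMSO at 1, 10 or 100 μM. Negative controls were medium or DMSO; positive controls were tetracycline 2.81 μM and zafirlukast 25 and 50 μM. Cultures diluted 1:400, spread on blood agar, and CFUs counted after 5 days anaerobic.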

P. gingivalis ATCC 33277 [2] = assay: Percent growth inhibition of planktonic P. gingivalis, colorimetric WST-1 assay; type: cell-based, Porphyromonas gingivalis; conditions: for P. gingivalis growth inhibition: 2.5 h after addition of WST-1; for inhibition at 100 µM / inhibition at 10 µM: Porphyromonas gingivalis, ATCC33277, read-out: P. gingivalis growth inhibition
[3] = test system: immortalized oral keratinocyte (OKF6) cells; assay: Cytotoxic effect on oral epithelial cells; type: cell-based, human; conditions: 24 h, microscopy
[4] = Cytotoxic effect on oral epithelial cells; type: cell-based, human; conditions: human, OKF6/hTERT immortalized oral keratinocyte cells
[5] = test system: P. gingivalis ATCC 33277 biofilm; assay: Inhibition of mono-species biofilm growth, safranin staining; type: cell-based, Porphyromonas gingivalis; conditions: at all concentrations tested (10, 25, 50, and 100 μM), 48 h
In short: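 P. gingivalis ATCC 33277 at 1 × 10^8 bacteria/well, grown logarithmically in supplemented BHI in 96-well plates. Exposed to test compound in DMSO (10, 25, 50, 100 μM) for 48 h, anaerobic, gentle shaking. Negative controls were medium or DMSO; positive controls were tetracycline 2.81 μM and zafirlukast 50 μM. Medium removed, biofilm washed three times with PBS, stained with 0.1% safranin, and percentage biofilm growth determined.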

F. nucleatum ATCC 25586 = assay: Percent growth inhibition, colorimetric WST-1 assay; type: cell-based, Fusobacterium nucleatum; conditions: 24 h, 30 min after addition of WST-1
In short: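 F. nucleatum was grown in supplemented BHI to log phase (3–4 h after subculture), then seeded at 10^8 cells/well in 90 μL. It was exposed anaerobically to test compound in DMSO (1, 10, 100 μM) for 24 h. WST-1 reagent was added, and absorbance was read at 405 nm (reference 600 nm). % inhibition = 100 × [OD(control) − OD(treated)]/OD(control).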

[6] = test system: murine red blood cells (mRBCs); assay: Hemolytic activity against murine red blood cells; type: cell-based; conditions: at concentrations up to 27 μg/mL, data not shown
[7] = at all concentrations tested (1, 10, and 100 μM)

| SMILES | concentration up to which no toxicity was observed (BEAS-2B) (BEAS-2B) | concentration up to which no toxicity was exhibited (HEK-293) (HEK-293) | concentration up to which no toxicity was exhibited (HepG2) (HepG2) | P. gingivalis growth inhibition (P. gingivalis ATCC 33277 [2]; 100 μM, 24 h) | inhibition at 100 µM (P. gingivalis ATCC 33277 [2]) [%] | growth inhibition by CFU assay (bactericidal activity) (P. gingivalis ATCC 33277 [1]; 10 μM) | P. gingivalis growth inhibition (P. gingivalis ATCC 33277 [2]; 10 μM, 24 h) | P. gingivalis growth inhibition (P. gingivalis ATCC 33277 [2]; 1 μM, 24 h) | other results |
| --- | --- | --- | --- | --- | --- | --- | --- | --- | --- |
| COc1ccc(Cc2cn(C)c3ccc([N+](=O)[O-])cc23)cc1C(=O)NS(=O)(=O)c1ccccc1Br [Compound 21c] | up to 31.3 μg/mL | up to 62.6 μg/mL | up to 62.6 μg/mL | comparable or superior activity | 61 to 73 | – | – | – | non-toxic concentration as fold of bactericidal concentration (BEAS-2B) (BEAS-2B): 6 fold; non-toxic concentration as fold of bactericidal concentration (HEK-293) (HEK-293): 11- to 13 fold; non-toxic concentration as fold of bactericidal concentration (HepG2) (HepG2): 11- to 13 fold; growth inhibition by CFU assay (bactericidal activity) (P. gingivalis ATCC 33277 [1]; 10 μM, 10 µM): bactericidal; cytotoxicity to OKF6 cells by cell morphology and density ([3]; 10 μM): low toxicity; cytotoxicity to OKF6 cells by cell morphology and density ([3]; 100 μM): slight increase in cytotoxicity; viability at 24 h, 10 µM [4]: 9 to 63%; viability at 24 h, 100 µM [4]: 5 to 23% |
| COc1ccc(Cc2cn(C)c3ccc([N+](=O)[O-])cc23)cc1C(=O)NS(=O)(=O)c1ccc([N+](=O)[O-])cc1 [Compound 21g] | – | – | – | comparable or superior activity | – | bactericidal | comparable or superior activity | – | biofilm growth [5]: at least 86% |
| COc1ccc(Cc2cn(C)c3ccc([N+](=O)[O-])cc23)cc1C(=O)NS(=O)(=O)c1ccccc1F [Compound 21a] | up to 62.6 μg/mL | up to 62.6 μg/mL | up to 62.6 μg/mL | comparable or superior activity | 61 to 73 | – | – | – | non-toxic concentration as fold of bactericidal concentration (BEAS-2B) (BEAS-2B): 11- to 13 fold; non-toxic concentration as fold of bactericidal concentration (HEK-293) (HEK-293): 11- to 13 fold; non-toxic concentration as fold of bactericidal concentration (HepG2) (HepG2): 11- to 13 fold |
| CCCn1cc(Cc2ccc(OC)c(C(=O)NS(=O)(=O)c3ccc([N+](=O)[O-])cc3)c2)c2cc([N+](=O)[O-])ccc21 [Compound 23g] | – | – | – | comparable or superior activity | – | not bactericidal | comparable or superior activity | comparable or superior activity | inhibition at 10 µM (P. gingivalis ATCC 33277 [2]): 77 to 90%; P. gingivalis growth inhibition (P. gingivalis ATCC 33277 [2]; [7]): 60–90% |
| COc1ccc(Cc2cn(C)c3ccc([N+](=O)[O-])cc23)cc1C(=O)NS(=O)(=O)c1c(F)cccc1F [Compound 21d] | – | – | – | comparable or superior activity | 61 to 73 | not bactericidal | – | – | growth inhibition against F. nucleatum (F. nucleatum ATCC 25586; 1 μM): no activity; growth inhibition against F. nucleatum (F. nucleatum ATCC 25586; 10 μM): no activity |
| CCCn1cc(Cc2ccc(OC)c(C(=O)NS(=O)(=O)c3ccccc3F)c2)c2cc([N+](=O)[O-])ccc21 [Compound 23a] | – | – | – | – | – | – | – | little to no activity | – |
| CCn1cc(Cc2ccc(OC)c(C(=O)NS(=O)(=O)c3ccc([N+](=O)[O-])cc3)c2)c2cc([N+](=O)[O-])ccc21 [Compound 22g] | – | – | – | comparable or superior activity | – | not bactericidal | comparable or superior activity | – | – |
| COc1ccc(Cc2cn(C)c3ccc([N+](=O)[O-])cc23)cc1C(=O)NS(=O)(=O)c1ccccc1Cl [Compound 21b] | up to 31.3 μg/mL | up to 62.6 μg/mL | up to 62.6 μg/mL | comparable or superior activity | 61 to 73 | – | – | – | non-toxic concentration as fold of bactericidal concentration (BEAS-2B) (BEAS-2B): 6 fold; non-toxic concentration as fold of bactericidal concentration (HEK-293) (HEK-293): 11- to 13 fold; non-toxic concentration as fold of bactericidal concentration (HepG2) (HepG2): 11- to 13 fold; growth inhibition by CFU assay (bactericidal activity) (P. gingivalis ATCC 33277 [1]; 10 μM, 10 µM): bactericidal; cytotoxicity to OKF6 cells by cell morphology and density ([3]; 100 μM): slight increase in cytotoxicity; viability at 24 h, 10 µM [4]: 9 to 63%; viability at 24 h, 100 µM [4]: 5 to 23% |
| CCCCn1cc(Cc2ccc(OC)c(C(=O)NS(=O)(=O)c3ccccc3F)c2)c2cc([N+](=O)[O-])ccc21 [Compound 24a] | – | – | – | – | – | – | – | little to no activity | – |
| COc1cc(C(=O)NS(=O)(=O)c2ccccc2C)ccc1Cc1cn(C)c2ccc(NC(=O)OC3CCCC3)cc12 [ZAF, zafirlukast, reference compound] | up to 62.6 μg/mL | up to 31.3 μg/mL | up to 62.6 μg/mL | – | – | – | – | – | viability at 24 h, 25 µM [4]: 41% |
| C[C@@H]1[C@H](O)[C@@H](C)/C=C/C=C/C=C/C=C/C=C/C=C/C=C/[C@H](O[C@@H]2O[C@H](C)[C@@H](O)[C@H](N)[C@@H]2O)C[C@@H]2O[C@](O)(C[C@@H](O)C[C@@H](O)[C@H](O)CC[C@@H](O)C[C@@H](O)CC(=O)O[C@H]1C)C[C@H](O)[C@H]2C(=O)O [amphotericin B] | – | – | – | – | – | – | – | – | hemolytic activity [6]: 0% |
| COc1ccc(Cc2cn(CC(C)C)c3ccc([N+](=O)[O-])cc23)cc1C(=O)NS(=O)(=O)c1ccc([N+](=O)[O-])cc1 [Compound 25g] | – | – | – | comparable or superior activity | 61 to 73 | not bactericidal | – | – | – |
| CCCCn1cc(Cc2ccc(OC)c(C(=O)NS(=O)(=O)c3ccc([N+](=O)[O-])cc3)c2)c2cc([N+](=O)[O-])ccc21 [Compound 24g] | – | – | – | comparable or superior activity | – | – | comparable or superior activity | comparable or superior activity | growth inhibition by CFU assay (bactericidal activity) (P. gingivalis ATCC 33277 [1]; 100 μM): bactericidal activity; inhibition at 10 µM (P. gingivalis ATCC 33277 [2]): 77 to 90%; P. gingivalis growth inhibition (P. gingivalis ATCC 33277 [2]; [7]): 69–90%; cytotoxicity to OKF6 cells by cell morphology and density ([3]; 10 μM): low toxicity; also recorded: little to no cytotoxicity; cytotoxicity to OKF6 cells by cell morphology and density ([3]; 100 μM): slight decrease in cell density; viability at 24 h, 10 µM [4]: 9 to 63%; viability at 24 h, 100 µM [4]: 5 to 23% |
